Experimental data published in ChEMBL document CHEMBL1649157, “Intracellular activity of antibiotics against Staphylococcus aureus in a mouse peritonitis model” (Antimicrob Agents Chemother, 2009).
Calls of active or inactive are those of the source. The rule behind the calls is not given here.

Tests used:
Staphylococcus aureus [1] = assay: Antibacterial activity against Staphylococcus aureus E19977 infected in NMRI mouse assessed as log reduction in intracellular bacterial cfu in peritoneum at 200 mg/kg, sc administered 2 hrs after infection measured after 4 hrs; assay type: functional, organism-based; parameters: dose 200 mg/kg
Method in brief: (§1)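 Dose–response in i.p.-infected NMRI mice (mucin adjuvant). Single doses of 200, 60, 30, 20 or 10 mg/kg were given 2 h after inoculation, with 4–16 mice per group. Peritoneal wash was sampled 4 h later and split by lysostaphin/centrifugation into total, extra- and intracellular counts, then expressed as Δlog10 CFU/ml against log dose. Vehicle controls were plotted as 0.3 mg/kg. Hill fit (variable slope); static dose interpolated.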

Staphylococcus aureus [2] = assay: Antibacterial activity against Staphylococcus aureus E19977 infected in NMRI mouse assessed as log reduction in extracellular bacterial cfu in peritoneum at 60 mg/kg, sc administered as single dose 1 hr after infection measured after 4 hrs; assay type: functional, organism-based; parameters: dose 60 mg/kg
Method in brief: (§2)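 NMRI mice were infected i.p. with S. aureus E19977 in 5% mucin. A single dose (60 mg/kg or 10 mg/kg) was given 1, 2 or 3 h after inoculation, four mice per group. Peritoneal wash was sampled after 4 h of treatment and separated into total, extracellular and intracellular counts by lysostaphin/centrifugation. Δlog10 CFU/ml was calculated against vehicle-treated mice infected for the same time (5, 6 or 7 h).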

Staphylococcus aureus [3] = assay: Antibacterial activity against Staphylococcus aureus E19977 infected in NMRI mouse assessed as log reduction in intracellular bacterial cfu in peritoneum at 200 mg/kg, sc administered 2 hrs after infection evry 8 hrs as three-dose regimen measured after 19 hrs; assay type: functional, organism-based; parameters: dose 200 mg/kg
Method in brief: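 NMRI mice were infected i.p. and given one or three doses (every 8 h), starting 2 h post-inoculation, at 200 mg/kg or 60 mg/kg, four mice per group. Peritoneal washes were sampled over 19 h of treatment. Total, extracellular and intracellular CFU/ml (lysostaphin separation) were compared with the pretreatment level; mean ± range, n = 2. Untreated controls were sampled only at 6 h of infection.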

Staphylococcus aureus [4] = assay: Antibacterial activity against Staphylococcus aureus E19977 infected in NMRI mouse assessed as log reduction in intracellular bacterial cfu in peritoneum at 60 mg/kg, sc administered as single dose 3 hrs after infection measured after 4 hrs; assay type: functional, organism-based; parameters: dose 60 mg/kg; method in brief: as §2
Staphylococcus aureus [5] = assay: Bactericidal activity against Staphylococcus aureus E19977 assessed as log reduction in cfu at 0.5 mg/liter after 24 hrs by time-kill study; assay type: functional, organism-based
Method in brief: (§3)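 In vitro kinetic model simulating antibiotic elimination without inoculum change. Exponential-phase E19977 was added at a final 10^6.3 CFU/ml. Starting drug concentration matched the human free peak, with the human half-life simulated. Samples were plated on 5% blood agar at 0, 2, 4, 6, 8, 12 and 24 h, with growth controls in each run. Results are shown as mean and range, n = 2.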

Staphylococcus aureus [6] = assay: Antibacterial activity against Staphylococcus aureus E19977 infected in NMRI mouse assessed as log reduction in bacterial cfu in peritoneum at 60 mg/kg, sc administered as single dose 1 hr after infection measured after 4 hrs; assay type: functional, organism-based; parameters: dose 60 mg/kg; method in brief: as §2
Staphylococcus aureus [7] = assay: Antibacterial activity against Staphylococcus aureus E19977 infected in NMRI mouse assessed as log reduction in bacterial cfu in peritoneum at 10 to 200 mg/kg, sc administered 2 hrs after infection measured after 4 hrs; assay type: functional, organism-based; method in brief: as §1
Staphylococcus aureus [8] = assay: Antibacterial activity against Staphylococcus aureus E19977 infected in NMRI mouse assessed as log reduction in intracellular bacterial cfu in peritoneum at 60 mg/kg, sc administered as single dose 2 hrs after infection measured after 4 hrs; assay type: functional, organism-based; parameters: dose 60 mg/kg; method in brief: as §2
[9] = Cmax in human at 1000 mg, po; assay type: ADME, organism-based; parameters: dose 1000 mg, route oral; details: in vivo
Staphylococcus aureus [10] = assay: Bactericidal activity against Staphylococcus aureus E19977 assessed as log reduction in cfu at 2 mg/liter after 12 hrs by time-kill study; assay type: functional
Method in brief: (§4)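 Clinical bacteremia isolate (penicillin-resistant, methicillin-susceptible). Exponential-phase bacteria were placed in an in vitro kinetic model that simulates drug elimination without changing the inoculum. The starting drug level matched the human free peak serum concentration after a single dose, with simulated human elimination half-life. Samples were taken at 0, 2, 4, 6, 8, 12 and 24 h, with growth controls in each run.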

Staphylococcus aureus [11] = assay: Antibacterial activity against Staphylococcus aureus E19977 infected in NMRI mouse assessed as log reduction in bacterial cfu in peritoneum at 60 mg/kg, sc administered as single dose 3 hrs after infection measured after 4 hrs; assay type: functional, organism-based; parameters: dose 60 mg/kg; method in brief: as §2
Staphylococcus aureus [12] = assay: Bactericidal activity against Staphylococcus aureus E19977 assessed as log reduction in cfu at 1.5 mg/liter upto 24 hrs by time-kill study; assay type: functional; method in brief: as §4
Staphylococcus aureus [13] = assay: Bactericidal activity against Staphylococcus aureus E19977 assessed as log reduction in cfu at 9 mg/liter after 24 hrs by time-kill study; assay type: functional, organism-based; method in brief: as §3

Cmax [9]: 30000 ng/mL
Structure (SMILES): Cc1onc(-c2c(Cl)cccc2Cl)c1C(=O)N[C@@H]1C(=O)N2[C@@H]1SC(C)(C)[C@@H]2C(=O)O [DICLOXACILLIN]
Activity (Staphylococcus aureus [1]): inactive
Activity (Staphylococcus aureus [2]): Active
Activity (Staphylococcus aureus [3]): inactive
Activity (Staphylococcus aureus [4]): inactive
Activity (Staphylococcus aureus [5]): inactive
Activity (Staphylococcus aureus [6]): Active
Activity (Staphylococcus aureus [7]): Dose-dependent effect
Activity (Staphylococcus aureus [8]): Active
FC (Staphylococcus aureus [10]): 2
Activity (Staphylococcus aureus [11]): inactive
FC (Staphylococcus aureus [12]): 2
Activity (Staphylococcus aureus [13]): inactive
